Measured values published in ChEMBL document CHEMBL1157774, “Investigations of fungal secondary metabolites with potential anticancer activity” (J Nat Prod, 2010).
Activity calls are given as the source filed them. The rule behind the calls is not given here.

Key:
[1] = Growth inhibition of apoptosis-resistant human U373 cells after 72 hrs by MTT assay; format: functional, cell-based, U-373MG ATCC; settings: U373 MG
In short: (§1)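 Cells seeded at 10 000 to 40 000 cells/mL, depending on line, and plated 24 h before treatment. Cultured 72 h with or without (control) compound. Viable cells measured by MTT reduction to formazan, absorbance at 570 nm (reference 630 nm). IC50 reported as mean ± SEM. Media carried 4 mM glutamine, gentamicin and penicillin-streptomycin. B16F10 grown in RPMI with 10% heat-inactivated FCS.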

B16-F10 [2] = assay: Growth inhibition of apoptosis-sensitive mouse B16F10 cells after 72 hrs by MTT assay; format: functional, cell-based; settings: B16-F10, 72 h; in short: as §1
A549 = assay: Growth inhibition of apoptosis-resistant human A549 cells after 72 hrs by MTT assay; format: functional, cell-based; settings: A549, 72 h; in short: as §1
[3] = Growth inhibition of apoptosis-resistant human OE21 cells after 72 hrs by MTT assay; format: functional, cell-based; settings: OE21, 72 h; in short: as §1
Hs 683 = assay: Growth inhibition of apoptosis-sensitive human Hs 683 cells after 72 hrs by MTT assay; format: functional, cell-based; settings: Hs 683, 72 h; in short: as §1
SK-MEL-28 = assay: Growth inhibition of apoptosis-resistant human SK-MEL-28 cells after 72 hrs by MTT assay; format: functional, cell-based; settings: SK-MEL-28, 72 h; in short: as §1
B16-F10 [4] = assay: Cytostatic effect against apoptosis-sensitive mouse B16F10 cells assessed as impairment of cell population development at 20 uM by quantitative video microscopy
B16-F10 [5] = assay: Cytostatic effect against apoptosis-sensitive mouse B16F10 cells assessed as impairment of cell population development at 20 uM by quantitative video microscopy; format: functional, cell-based
In short: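 Computer-assisted phase-contrast microscopy (quantitative videomicroscopy) of B16F10 cells in RPMI with 10% heat-inactivated FCS, monitored 72 h without (control) or with compound. Time-lapse image sequences built into movies. Growth level taken as ratio of cell counts in first versus last frames. Cells counted in 1 mm2 fields at G×20, triplicate conditions, five fields each (15 fields per condition), mean ± SEM.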

IC50 (B16-F10 [2]) [µM] | IC50 (A549) [µM] | IC50 (SK-MEL-28) [µM] | Compound | IC50 [1] [µM] | IC50 [3] [µM] | IC50 (Hs 683) [µM] | inhibition (B16-F10 [4]) | inhibition (B16-F10 [5])
3 | 11 | 8 | C/C=C/C=C/C(=O)[C@@H]1[C@@H]([C@]2(C)OC(=O)C(C)=C2O)C2\C(=C(O)/C=C/C=C/C)C(=O)[C@]1(C)C(=O)[C@@]2(C)O [BISLONGIQUINOLIDE] | 4 | 9 | 22 |  | 
3 | 33 | 33 | C/C=C/C=C/C(=O)C1=C(O)[C@@]2(C)C3C(C(=O)CC/C=C/C)=C(O)[C@@]4(C)C1[C@]1(C)O[C@@]4(O)[C@@]3(C)O[C@@]12O [DIHYDROTRICHODIMEROL] | 25 | 28 | 34 | Active | 
> 100 | > 100 | > 100 | C[C@@H]1[C@@]2(C)CC[C@@H]3[C@H]2CC[C@@]1(C)O[C@@]3(C)O [SEIRICARDINE B] | > 100 | > 100 | > 100 |  | 
> 100 | > 100 | > 100 | C[C@@H]1[C@@]2(C)CC[C@@H]3[C@H]2CC[C@@]1(C)O[C@]3(C)O [SEIRICARDINE C] | > 100 | > 100 | > 100 |  | 

Compound | IC50 (B16-F10 [2]) [µM] | IC50 (A549) [µM] | IC50 (SK-MEL-28) [µM] | IC50 [1] [µM] | IC50 [3] [µM] | IC50 (Hs 683) [µM] | inhibition (B16-F10 [4]) | inhibition (B16-F10 [5])
O[C@H]1[C@H]2c3cc4c(cc3CN3CCC(=C[C@@H]1O)[C@H]23)OCO4 [LYCORINE] | 2 | 2 | 2 | 2 | 2 | 2 |  | Active
O=C1N[C@@H]2C(=C[C@H](O)[C@@H](O)[C@H]2O)c2cc3c(c(O)c21)OCO3 [NARCICLASINE] | 0.05 | 0.05 | 0.05 | 0.05 | 0.05 | 0.05 |  | 
